According to ChEMBL document CHEMBL4715736, “Identification of anticancer agents based on the thieno[2,3-b]pyridine and 1H-pyrazole molecular scaffolds” (2016):

Columns and labels:
Format in all cases: functional
[1] = test system: OVCAR-8; assay: Growth inhibition of human OVCAR-8 cells assessed as cell growth at 100 uM incubated for 48 hrs by sulforhodamine B assay relative to control; conditions: read-out: Activity
[2] = test system: HCC 2998; assay: Growth inhibition of human HCC 2998 cells assessed as cell growth at 0.1 uM incubated for 48 hrs by sulforhodamine B assay relative to control; conditions: read-out: Activity
How it was run: (§1)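 NCI Developmental Therapeutics Program NCI60 panel. Compounds that were active in the 10 µM one-dose screen went on to dose–response testing. Growth at each concentration is expressed relative to untreated control (100%). GI50 (concentration giving 50% of maximal inhibition of proliferation) and TGI (concentration giving total growth inhibition) were derived from the curves.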

[3] = test system: NCI-H322M; assay: Growth inhibition of human NCI-H322M cells assessed as cell growth at 1 uM incubated for 48 hrs by sulforhodamine B assay relative to control; conditions: read-out: Activity
[4] = test system: Hs-578T; assay: Growth inhibition of human Hs-578T cells assessed as cell growth at 0.1 uM incubated for 48 hrs by sulforhodamine B assay relative to control; conditions: read-out: Activity
[5] = test system: LOX IMVI; assay: Growth inhibition of human LOX IMVI cells incubated for 48 hrs by sulforhodamine B assay
How it was run: (§2)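 NCI60 panel at the NCI Developmental Therapeutics Program. Only compounds active in the 10 µM screen went to dose-response testing. GI50, the concentration giving 50% of maximal inhibition of proliferation, and TGI, the concentration giving total growth inhibition, were derived from the dose-response curves.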

[6] = test system: SF-268; assay: Growth inhibition of human SF-268 cells assessed as cell growth at 0.1 uM incubated for 48 hrs by sulforhodamine B assay relative to control; conditions: read-out: Activity
[7] = test system: MDA-MB-468; assay: Growth inhibition of human MDA-MB-468 cells assessed as cell growth at 0.01 uM incubated for 48 hrs by sulforhodamine B assay relative to control; conditions: read-out: Activity
[8] = test system: HCT-15; assay: Growth inhibition of human HCT-15 cells assessed as cell growth at 0.1 uM incubated for 48 hrs by sulforhodamine B assay relative to control; conditions: read-out: Activity
[9] = test system: NCI-H322M; assay: Growth inhibition of human NCI-H322M cells assessed as cell growth at 0.01 uM incubated for 48 hrs by sulforhodamine B assay relative to control; conditions: read-out: Activity
[10] = test system: HCT-116; assay: Growth inhibition of human HCT-116 cells incubated for 48 hrs by sulforhodamine B assay; how it was run: as §2
[11] = test system: UACC-62; assay: Growth inhibition of human UACC-62 cells incubated for 48 hrs by sulforhodamine B assay
How it was run: (§3)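 NCI DTP 60-line human tumour panel. Dose-response curves were run only for ligands active in the initial 10 µM screen. GI50 (concentration giving 50% of maximal inhibition of proliferation) and TGI (concentration giving total growth inhibition) were derived from these curves.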

[12] = test system: MDA-MB-468; assay: Growth inhibition of human MDA-MB-468 cells assessed as cell growth at 0.1 uM incubated for 48 hrs by sulforhodamine B assay relative to control; conditions: read-out: Activity
[13] = test system: OVCAR-4; assay: Growth inhibition of human OVCAR-4 cells assessed as cell growth at 100 uM incubated for 48 hrs by sulforhodamine B assay relative to control; conditions: read-out: Activity
[14] = test system: SK-MEL-2; assay: Growth inhibition of human SK-MEL-2 cells assessed as cell growth at 100 uM incubated for 48 hrs by sulforhodamine B assay relative to control; conditions: read-out: Activity
[15] = test system: A498; assay: Growth inhibition of human A498 cells assessed as cell growth at 0.1 uM incubated for 48 hrs by sulforhodamine B assay relative to control; conditions: read-out: Activity; how it was run: as §1
[16] = test system: DU-145; assay: Growth inhibition of human DU-145 cells assessed as cell growth at 0.1 uM incubated for 48 hrs by sulforhodamine B assay relative to control; conditions: read-out: Activity; how it was run: as §1
[17] = test system: SNB-19; assay: Growth inhibition of human SNB-19 cells incubated for 48 hrs by sulforhodamine B assay; how it was run: as §3
[18] = test system: COLO 205; assay: Growth inhibition of human COLO 205 cells assessed as cell growth at 100 uM incubated for 48 hrs by sulforhodamine B assay relative to control; conditions: read-out: Activity; how it was run: as §1
[19] = test system: BT-549; assay: Growth inhibition of human BT-549 cells assessed as cell growth at 0.1 uM incubated for 48 hrs by sulforhodamine B assay relative to control; conditions: read-out: Activity
[20] = test system: OVCAR-4; assay: Growth inhibition of human OVCAR-4 cells assessed as cell growth at 1 uM incubated for 48 hrs by sulforhodamine B assay relative to control; conditions: read-out: Activity
[21] = test system: SNB-19; assay: Growth inhibition of human SNB-19 cells assessed as cell growth at 0.01 uM incubated for 48 hrs by sulforhodamine B assay relative to control; conditions: read-out: Activity
[22] = test system: MCF7; assay: Growth inhibition of human MCF7 cells assessed as cell growth at 100 uM incubated for 48 hrs by sulforhodamine B assay relative to control; conditions: read-out: Activity
[23] = test system: SNB-75; assay: Growth inhibition of human SNB-75 cells assessed as cell growth at 1 uM incubated for 48 hrs by sulforhodamine B assay relative to control; conditions: read-out: Activity
[24] = test system: SF-268; assay: Growth inhibition of human SF-268 cells assessed as cell growth at 100 uM incubated for 48 hrs by sulforhodamine B assay relative to control; conditions: read-out: Activity
[25] = test system: NCI-H322M; assay: Growth inhibition of human NCI-H322M cells incubated for 48 hrs by sulforhodamine B assay; conditions: for CC50: read-out: LC50 (the source's name); how it was run: as §2
[26] = test system: SF-295; assay: Growth inhibition of human SF-295 cells assessed as cell growth at 1 uM incubated for 48 hrs by sulforhodamine B assay relative to control; conditions: read-out: Activity
[27] = test system: MOLT-4; assay: Growth inhibition of human MOLT-4 cells assessed as cell growth at 1 uM incubated for 48 hrs by sulforhodamine B assay relative to control; conditions: read-out: Activity
[28] = test system: NCI-H522; assay: Growth inhibition of human NCI-H522 cells assessed as cell growth at 1 uM incubated for 48 hrs by sulforhodamine B assay relative to control; conditions: read-out: Activity
[29] = test system: NCI-H23; assay: Growth inhibition of human NCI-H23 cells assessed as cell growth at 100 uM incubated for 48 hrs by sulforhodamine B assay relative to control; conditions: read-out: Activity
[30] = test system: NCI-H226; assay: Growth inhibition of human NCI-H226 cells assessed as cell growth at 100 uM incubated for 48 hrs by sulforhodamine B assay relative to control; conditions: read-out: Activity
[31] = test system: DU-145; assay: Growth inhibition of human DU-145 cells assessed as cell growth at 100 uM incubated for 48 hrs by sulforhodamine B assay relative to control; conditions: read-out: Activity; how it was run: as §1
[32] = test system: MOLT-4; assay: Growth inhibition of human MOLT-4 cells incubated for 48 hrs by sulforhodamine B assay; conditions: for CC50: read-out: LC50 (the source's name); how it was run: as §2
[33] = test system: U-251; assay: Growth inhibition of human U-251 cells assessed as cell growth at 0.01 uM incubated for 48 hrs by sulforhodamine B assay relative to control; conditions: read-out: Activity
[34] = test system: RPMI-8226; assay: Growth inhibition of human RPMI-8226 cells assessed as cell growth at 0.1 uM incubated for 48 hrs by sulforhodamine B assay relative to control; conditions: read-out: Activity
[35] = test system: PC-3; assay: Growth inhibition of human PC-3 cells incubated for 48 hrs by sulforhodamine B assay; conditions: for CC50: read-out: LC50 (the source's name); how it was run: as §3

## COc1cccc(NC(=O)c2sc3nc4c(cc3c2N)CN(Cc2ccccc2)CC4)c1
[1]
  growth at 100 µM: -2%
[2]
  growth at 0.1 µM: 98%
[3]
  growth at 1 µM: 83%
[4]
  growth at 0.1 µM: 92%
[5]
  GI50: 4.09 µM
  LC50: > 100 µM
  TGI: 43.5 µM
[6]
  growth at 0.1 µM: 100%
[7]
  growth at 0.01 µM: 92%
[8]
  growth at 0.1 µM: 95%
[9]
  growth at 0.01 µM: 101%
[10]
  GI50: 1.74 µM
  LC50 (concentration killing 50% of cells): > 100 µM
  TGI: > 100 µM
[11]
  GI50: 1.92 µM
  LC50: > 100 µM
  TGI: 29.8 µM
[12]
  growth at 0.1 µM: 89%
[13]
  growth at 100 µM: -32%
[14]
  growth at 100 µM: -28%
[15]
  growth at 0.1 µM: 84%
[16]
  growth at 0.1 µM: 104%
[17]
  GI50: 4.75 µM
  LC50: > 100 µM
  TGI: > 100 µM
[18]
  growth at 100 µM: -16%
[19]
  growth at 0.1 µM: 91%
[20]
  growth at 1 µM: 78%
[21]
  growth at 0.01 µM: 98%
[22]
  growth at 100 µM: 3%
[23]
  growth at 1 µM: 77%
[24]
  growth at 100 µM: -40%
[25]
  GI50: 25.2 µM
  TGI: > 100 µM
  CC50: > 100 µM
[26]
  growth at 1 µM: 77%
[27]
  growth at 1 µM: 78%
[28]
  growth at 1 µM: 74%
[29]
  growth at 100 µM: -19%
[30]
  growth at 100 µM: -29%
[31]
  growth at 100 µM: -61%
[32]
  GI50: 21.9 µM
  TGI: > 100 µM
  CC50: > 100 µM
[33]
  growth at 0.01 µM: 99%
[34]
  growth at 0.1 µM: 101%
[35]
  GI50: 11.6 µM
  TGI: 91.1 µM
  CC50: > 100 µM

## CN1CCc2nc3sc(C(N)=O)c(N)c3c(-c3cccs3)c2C1
[1]
  growth at 100 µM: 5%
[2]
  growth at 0.1 µM: 99%
[3]
  growth at 1 µM: 99%
[4]
  growth at 0.1 µM: 92%
[5]
  GI50: 1.27 µM
  LC50: > 100 µM
  TGI: > 100 µM
[6]
  growth at 0.1 µM: 110%
[7]
  growth at 0.01 µM: 86%
[8]
  growth at 0.1 µM: 106%
[9]
  growth at 0.01 µM: 96%
[10]
  GI50: 2.31 µM
  LC50 (concentration killing 50% of cells): > 100 µM
  TGI: > 100 µM
[11]
  GI50: 2.38 µM
  LC50: 72.2 µM
  TGI: 6.56 µM
[12]
  growth at 0.1 µM: 82%
[13]
  growth at 100 µM: 6%
[14]
  growth at 100 µM: -45%
[15]
  growth at 0.1 µM: 111%
[16]
  growth at 0.1 µM: 115%
[17]
  GI50: 4.34 µM
  LC50: > 100 µM
  TGI: > 100 µM
[18]
  growth at 100 µM: -60%
[19]
  growth at 0.1 µM: 114%
[20]
  growth at 1 µM: 108%
[21]
  growth at 0.01 µM: 103%
[22]
  growth at 100 µM: 11%
[23]
  growth at 1 µM: 99%
[24]
  growth at 100 µM: 2%
[25]
  GI50: 3.85 µM
  TGI: 88.5 µM
  CC50: > 100 µM
[26]
  growth at 1 µM: 100%
[27]
  growth at 1 µM: 85%
[28]
  growth at 1 µM: 86%
[29]
  growth at 100 µM: -30%
[30]
  growth at 100 µM: 14%
[31]
  growth at 100 µM: -1%
[32]
  GI50: 2.89 µM
  TGI: 48.4 µM
  CC50: > 100 µM
[33]
  growth at 0.01 µM: 99%
[34]
  growth at 0.1 µM: 121%
[35]
  GI50: 4.58 µM
  TGI: > 100 µM
  CC50: > 100 µM
